Here are results for 18 compounds from ChEMBL document CHEMBL4680124, “2-Styryl-4-aminoquinazoline derivatives as potent DNA-cleavage, p53-activation and in vivo effective anticancer agents” (Eur J Med Chem, 2020).

As usually defined, the pIC50 is the IC50 on a negative log10 scale, so that one unit is a factor of ten.

In series [1] the test system is MGC-803. Nature of the series: Antitumor activity against human MGC-803 cells xenografted in BALB/C nude mouse assessed as tumor growth inhibition at 10 mg/kg, ip administered every 2 days and measured 3 times per week for 16 days. The series is classed as functional. Details: scale not given: the % may be the effect or the level left. Conditions: time 16 day. In a few lines: (§1)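 Male BALB/c nude mice, 6 weeks old, given 5×10^6 MGC-803 cells s.c. in the flank. When tumors reached about 80 mm3, mice were randomized (n = 6/group) and dosed i.p. every 2 days. Vehicle was 5% DMSO in saline. Drug solutions were 1.0 or 2.0 mg/mL (DMSO/saline). Tumor length and width plus body weight were measured three times weekly; volume = lw²/2. Mean ± SD.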
Background: In xenograft studies the graft and the host belong to different species.

The subject of another series is Mus musculus. The experiment in a line: Toxicity against BALB/c nude mouse xenografted with human MGC-803 cells assessed as body weight at 10 mg/kg, ip administered every 2 days and measured 3 times per week for 16 days. The series is classed as organism-based. The note with it: in vivo, 384 h, time 16 day. In a few lines: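 Male BALB/c nude mice, 6 weeks old, received 5×10^6 MGC-803 cells subcutaneously in the flank. At about 80 mm3, mice were randomized (n = 6/group). They were dosed i.p. every 2 days with vehicle (5% DMSO in saline, v/v) or drug in DMSO/saline at 1.0 or 2.0 mg/mL. Body weight was recorded three times weekly; mean ± SD.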

The subject of a further series is T-24. Nature of the series: Cytotoxicity against human T-24 cells […] assessed as reduction in cell viability preincubated for 48 hrs and measured after 4 hrs by MTT assay. The series is classed as functional, cell-based. On the technique in general: Formazan colour is commonly taken as a measure of viable cells.
The test system of the next series is L02. The experiment in a line: Cytotoxicity against human HL-7702 cells expressing wild type p53 assessed as reduction in cell viability preincubated for 48 hrs and measured after 4 hrs by MTT assay. The series is classed as functional, cell-based.
The next series has as its system DU-145. The experiment in a line: Cytotoxicity against human DU145 cells expressing mutant type p53 assessed as reduction in cell viability preincubated for 48 hrs and measured after 4 hrs by MTT assay. The series is classed as functional, cell-based. In a few lines:
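MTT assay. Cells grown in DMEM (T24, MGC-803, A549, HL-7702), RPMI-1640 (DU145) or DMEM-F12 (PC-3), each with 10% FBS. Exposed to 1.25–20 µM in medium with 1% DMSO for 48 h, then MTT for 4 h. Formazan dissolved in DMSO and read at 570 nm. Five wells per concentration; means ± SD of independent repeats.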

The subject of series [2] is MGC-803. The experiment in a line: Cytotoxicity against human MGC-803 cells expressing mutant type p53 assessed as reduction in cell viability preincubated for 48 hrs and measured after 4 hrs by MTT assay. The series is classed as functional, cell-based.
The test system of another series is PC-3. The experiment in a line: Cytotoxicity against human PC-3 cells assessed as reduction in cell viability preincubated for 48 hrs and measured after 4 hrs by MTT assay. The series is classed as functional, cell-based.
In series [3] the test system is MGC-803. Nature of the series: Antitumor activity against human MGC-803 cells xenografted in BALB/C nude mouse assessed as tumor growth inhibition at 10 mg/kg, ip administered every 2 days and measured 3 times per week. The series is classed as functional, organism-based. The note with it: time 2.0 day. In a few lines: as §1
A further series has as its system A549. Nature of the series: Cytotoxicity against human A549 cells expressing wild type p53 assessed as reduction in cell viability preincubated for 48 hrs and measured after 4 hrs by MTT assay. The series is classed as functional, cell-based.
Series [4] concerns MGC-803. The experiment in a line: Induction of apoptosis in human MGC-803 cells assessed as increase in Bim expression at 5 uM measured after 24 hrs by Western blot analysis. The series is classed as functional, cell-based. In a few lines: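 MGC-803 cells (2×10^6) cultured overnight, then exposed 24 h to 0.5, 1.0 or 2.5 μM, or 5.0 μM for the reference agent. Lysates were resolved by SDS-PAGE, transferred to PVDF and probed with primary antibodies. Detection used AP-linked anti-rabbit IgG and ECL. β-actin served as loading control.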
For orientation: A western blot detects proteins with antibodies after separation by electrophoresis.

The subject of series [5] is MGC-803. The experiment in a line: Induction of apoptosis in human MGC-803 cells assessed as decrease in Bcl-xL expression at 5 uM measured after 24 hrs by Western blot analysis. The series is classed as functional, cell-based. In a few lines: (§2)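 MGC-803 cells (2×10^6) plated overnight, then treated for 24 h at 0.5, 1.0 or 2.5 µM (test agent) or 5.0 µM (comparator). Whole-cell lysates separated by SDS-PAGE, transferred to PVDF and probed with primary antibodies. AP-linked anti-rabbit IgG, ECL detection, β-actin loading control. Representative of three experiments.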

For series [6], the system named is MGC-803. The experiment in a line: Induction of apoptosis in human MGC-803 cells assessed as decrease in Bcl-2 expression at 5 uM measured after 24 hrs by Western blot analysis. The series is classed as functional, cell-based. The method in brief: as §2
Series [7] deals with MGC-803. Nature of the series: Induction of apoptosis in human MGC-803 cells assessed as increase in Bax expression at 5 uM measured after 24 hrs by Western blot analysis. The series is classed as functional, cell-based. In a few lines: as §2
The next series has as its system PLC-PRF-5. Nature of the series: Antitumor activity against human PLC/PRF/5 cells xenografted in mouse assessed as tumor growth inhibition at 30 mg/kg. The series is classed as functional. Conditions: read-out: TGI.
Series [8] concerns MGC-803. The experiment in a line: Induction of apoptosis in human MGC-803 cells assessed as decrease in Bak expression at 5 uM measured after 24 hrs by Western blot analysis. The series is classed as functional, cell-based. In a few lines: as §2

Molecules are shown by their SMILES. pIC50: −log10 of the molar value. The source made the active and inactive calls. The calls are words filed in the database; no cut-off is given here. A value given as a limit tells only on which side of the number the result lay.

Regarding `COc1cccc2c1C(=O)c1c(O)c3c(c(O)c1C2=O)C[C@@](O)(C(=O)CO)C[C@@H]3O[C@H]1C[C@H](N)[C@@H](O)[C@H](C)O1` [EPIRUBICIN], the Activity is recorded as 67.2% with MGC-803 [1] and “Non-Toxic” in the series with Mus musculus. For the same compound, the pIC50 in the series on T-24 was 5.95; in the series on L02, 5.68; in the series on DU-145, 5.70; with MGC-803 [2], 5.92; with PC-3, 5.64; in the series with A549, 6.09. The outcome in the series on MGC-803 [3] was Active.

Turning to `CN(C)CCNc1nc(/C=C/c2ccc([N+](=O)[O-])cc2)nc2ccccc12`, the pIC50 was 5.05 in the series on T-24; 4.75 in the series with L02; 4.80 in the series on DU-145; 4.84 in the series with MGC-803 [2]; 4.29 in the series with PC-3; 4.47 with A549.

In the case of `CC(C)N(CCNc1nc(/C=C/c2ccc([N+](=O)[O-])cc2)nc2ccccc12)C(C)C`, the negative logarithm of the IC50 (pIC50) with T-24 is 4.85; with L02, 5.05; in the series with DU-145, under 4.00; in the series with MGC-803 [2], 4.54; with PC-3, under 4.00; in the series with A549 it was under 4.00.

For the compound `CN(C)CCCNc1nc(/C=C/c2ccc([N+](=O)[O-])cc2)nc2ccccc12`, the pIC50 in the series with T-24 was 5.04; with L02 it was 4.67; in the series with DU-145, 4.61; in the series with MGC-803 [2], 4.80; in the series on PC-3, under 4.00; in the series on A549 it was 4.23.

For the compound `CC(C)N(CCNc1nc(/C=C/c2ccc([N+](=O)[O-])cc2)nc2ccc(Cl)cc12)C(C)C`, the negative-log IC50 (pIC50) was 4.25 in the series on T-24; under 4.00 in the series with L02; under 4.00 in the series on DU-145; 4.76 in the series with MGC-803 [2]; under 4.00 in the series on PC-3; under 4.00 with A549.

Turning to `O=[N+]([O-])c1ccc(/C=C/c2nc(NCCN3CCCCC3)c3cc(Cl)ccc3n2)cc1`, the pIC50 with T-24 was 4.46; in the series with L02, under 4.00; in the series on DU-145, under 4.00; in the series on MGC-803 [2], 4.70; in the series with PC-3, under 4.00; in the series on A549 it was 4.39.

Turning to `CN(C)CCCNc1nc(/C=C/c2ccc3c(c2)OCO3)nc2ccccc12`, the pIC50 with T-24 was 5.06; in the series with L02, 4.84; in the series with DU-145, 4.60; with MGC-803 [2] it was 4.86; in the series on PC-3, under 4.00; in the series on A549 it was under 4.00.

Turning to `CCN(CC)CCCNc1nc(/C=C/c2ccc([N+](=O)[O-])cc2)nc2ccc(Cl)cc12`, the pIC50 in the series with T-24 was 5.15; in the series on L02 it was 4.82; in the series on DU-145, 5.09; in the series on MGC-803 [2], 5.13; in the series on PC-3 it was 5.16; with A549 it was 4.12.

`COc1ccc(/C=C/c2nc(NCCCN(C)C)c3ccccc3n2)cc1`: the outcome in the series on MGC-803 [4], in the series on MGC-803 [5], in the series on MGC-803 [6], with MGC-803 [7] and with MGC-803 [8] was inactive. For the same compound, the pIC50 in the series with T-24 was 4.69; with L02, 4.60; with DU-145, 4.81; with MGC-803 [2], 4.74; in the series on PC-3, 4.79; in the series on A549, 4.61. The inhibition in vivo at 30 mg/kg in the series on PLC-PRF-5 turned out to be 60%.

As for `CCN(CC)CCNc1nc(/C=C/c2ccc3c(c2)OCO3)nc2ccccc12`, the negative logarithm of the IC50 (pIC50) is 5.06 with T-24; 4.68 in the series with L02; 4.79 with DU-145; 5.01 in the series on MGC-803 [2]; 4.47 in the series on PC-3; 4.33 in the series on A549.

For `COc1ccc(/C=C/c2nc(NCCN(C(C)C)C(C)C)c3ccccc3n2)cc1OC`, the pIC50 was 5.19 with T-24; under 4.00 with L02; 4.82 in the series on DU-145; 4.81 in the series with MGC-803 [2]; 4.69 in the series on PC-3; 4.41 in the series on A549.

Regarding `CN(C)CCCNc1nc(/C=C/c2ccc3c(c2)OCO3)nc2ccc(Cl)cc12`, the negative-log IC50 (pIC50) was 5.09 in the series with T-24; under 4.00 in the series on L02; under 4.00 with DU-145; 4.76 in the series with MGC-803 [2]; under 4.00 in the series on PC-3; under 4.00 in the series with A549.

On to `COc1ccc(/C=C/c2nc(NCCN(C(C)C)C(C)C)c3cc(Cl)ccc3n2)cc1OC`, for which the pIC50 was 4.83 in the series on T-24; under 4.00 in the series with L02; under 4.00 in the series on DU-145; 4.81 in the series on MGC-803 [2]; under 4.00 with PC-3; under 4.00 in the series with A549.

For `CCN(CC)CCNc1nc(/C=C/c2ccc(OC)c(OC)c2)nc2ccccc12`, the pIC50 in the series on T-24 was 4.52; in the series with L02, under 4.00; with DU-145, 4.50; in the series with MGC-803 [2] it was under 4.00; in the series with PC-3 it was 4.30; in the series with A549 it was under 4.00.

As to `CCN(CC)CCCNc1nc(/C=C/c2ccc(OC)c(OC)c2)nc2ccc(Cl)cc12`, the negative logarithm of the IC50 (pIC50) was 5.45 in the series on T-24; 5.29 with L02; 5.27 in the series on DU-145; 5.07 in the series on MGC-803 [2]; 5.20 in the series on PC-3; under 4.00 in the series on A549.

On to `CCN(CC)CCCNc1nc(/C=C/c2ccc3c(c2)OCO3)nc2ccccc12`, for which the negative-log IC50 (pIC50) with T-24, with L02, in the series with DU-145, in the series on MGC-803 [2], in the series on PC-3 and in the series on A549 was under 4.00 each time.

For `O=[N+]([O-])c1ccc(/C=C/c2nc(NCCN3CCOCC3)c3cc(Cl)ccc3n2)cc1`, the pIC50 with T-24, with L02, in the series with DU-145, in the series with MGC-803 [2], with PC-3 and with A549 was under 4.00 each time.

Regarding `NCCCCNc1nc(/C=C/c2ccc([N+](=O)[O-])cc2)nc2ccc(Cl)cc12`, the pIC50 in the series with T-24 is 5.25; with L02, under 4.00; in the series with DU-145, under 4.00; in the series on MGC-803 [2], 5.04; in the series on PC-3, under 4.00; in the series with A549, 5.00.
